Measurements: ChEMBL document CHEMBL1127556, “Synthesis and topical antiinflammatory and antiallergic activities of antioxidant o-aminophenol derivatives” (J Med Chem, 1994)
Converted amounts (≈) assume the structure as drawn.

Key:
Rattus norvegicus [1] = species: Rattus norvegicus; assay: Evaluated for its antioxidative effect using the thiobarbituric acid (TBA) method in rat; format: functional
In short: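 Test sample in 67 mM phosphate buffer pH 7.4 mixed with 10% male Wistar rat (300–400 g) forebrain homogenate. Shaken 1 h at 37 °C, deproteinated with 20% TCA. Supernatant heated 10 min at 100 °C with 1.2% thiobarbiturate; absorbance read at 532 nm.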

Mus musculus [2] = assay: Evaluated for its inhibitory effects on 12-O-tetradecanoylphorbol-13-acetate (TPA) -induced edema in mouse ear at a dose of 100 ug/site; format: functional
In short: (§1)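 Male ICR mice, 30–40 g, 10–15 per group. Test compound applied in 25 μL acetone/pyridine/water 97:2:1 containing TPA (200 μg/mL) to the inner surface of one ear. Killed with CO2 5 h later; 6-mm ear punch weighed wet for edema. ED50 taken from three-point dose titration curves.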

Rattus norvegicus [3] = species: Rattus norvegicus; assay: Inhibitory effects on passive cutaneous anaphylaxis in rats at a dose of 1 mg/site; format: functional
In short: (§2)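 Male SD rats, eight per group, sensitized intradermally at two dorsal sites with 0.05 mL anti-ovalbumin rat IgE serum diluted 1:8 in 0.9% saline. Compound applied topically to those sites 5 h before iv challenge 48 h later with 2 mg ovalbumin plus 5 mg Evans blue in 1 mL. Extravasated dye measured 30 min later; percent inhibition versus control group.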

Mus musculus [4] = assay: Inhibitory effects on arachidonic acid (AA) induced mouse ear edema at a dose of 100 ug/ear; format: functional
In short: (§3)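 Male ICR mice (30–40 g, 10–15 per group). Compound in 25 μL acetone/pyridine/water 97:2:1 with arachidonic acid (50 mg/mL) applied to inner surface of one ear. After 1 h, CO2 sacrifice, 6-mm disk punched, edema measured as change in wet weight versus controls.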

Mus musculus [5] = species: Mus musculus; assay: Inhibitory effects on delayed type hypersensitive reaction in mouse ears at a dose of 300 ug/site; format: functional
In short: (§4)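 ICR mice, 10 or 12 per group, sensitized by abdominal swabbing with 0.1 mL antigen in acetone (7% picryl chloride or 1% OXA). DTH response assessed in mouse ears.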

Rattus norvegicus [6] = species: Rattus norvegicus; assay: Compound was evaluated for its inhibitory effects on passive cutaneous anaphylaxis in rats at a dose of 1 mg/site; format: functional; in short: as §2
Oryctolagus cuniculus [7] = species: Oryctolagus cuniculus; assay: Compound was evaluated for primary irritation test by applying at the abraded site and the average score was reported. Number of animals tested =6; format: toxicity, organism-based; details: rabbit, in vivo, topical_or_ocular
In short: (§5)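 Rabbit backs shaved and depilated; 0.5 g compound applied to four sites (two intact, two abraded) under gauze for 24 h. Sites examined grossly 24 and 72 h after removing covering; scored by Draize method.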

Oryctolagus cuniculus [8] = species: Oryctolagus cuniculus; assay: Compound was evaluated for primary irritation test by applying at the intact site and the average score was reported. Number of animals tested =6; format: toxicity, organism-based; details: rabbit, in vivo, topical_or_ocular; in short: as §5
Oryctolagus cuniculus [9] = species: Oryctolagus cuniculus; assay: Compound was evaluated for primary irritation test by applying at the intact site and the average score was reported. Number of animals tested =6.; format: toxicity, organism-based; details: rabbit, in vivo, topical_or_ocular; in short: as §5
Rattus norvegicus [10] = species: Rattus norvegicus; assay: Compound was evaluated for its inhibitory effects on passive cutaneous anaphylaxis in rats at a dose of 1 (mg / site).; format: functional; in short: as §2
Mus musculus [11] = assay: Compound was evaluated for its inhibitory effects on arachidonic acid induced ear edema at a dose of 100 (ug / ear)
Mus musculus [12] = assay: Compound was evaluated for its inhibitory effects on 12-O-tetradecanoylphorbol-13-acetate -induced edema.
Mus musculus [13] = species: Mus musculus; assay: Compound was evaluated for its effective dose to inhibit picryl chloride induced delayed type hypersensitivity.
Mus musculus [14] = species: Mus musculus; assay: Compound was evaluated for its effective dose to inhibit oxazolone- induced delayed type hypersensitivity
Rattus norvegicus [15] = species: Rattus norvegicus; assay: Compound was evaluated for its inhibitory effects on passive cutaneous anaphylaxis in rats at a dose of 2.5 (mg / site).; format: functional; in short: as §2
Rattus norvegicus [16] = species: Rattus norvegicus; assay: Compound was evaluated for its inhibitory effects on passive cutaneous anaphylaxis in rats at a dose of 2.5 mg/site; format: functional; in short: as §2
Mus musculus [17] = species: Mus musculus; assay: Compound was evaluated for its inhibitory effects on delayed type hypersensitive reaction in mouse ears at a dose of 300 ug/site; format: functional; in short: as §4
Mus musculus [18] = assay: Compound was evaluated for its inhibitory effects on 12-O-tetradecanoylphorbol-13-acetate (TPA) -induced edema in mouse ear at a dose of 100 ug/site; format: functional; in short: as §1
Mus musculus [19] = assay: Compound was evaluated for its inhibitory effects on arachidonic acid (AA) induced mouse ear edema at a dose of 100 ug/ear; format: functional; in short: as §3

Compound	IC50 (Rattus norvegicus [1])	Inhibition (Mus musculus [2])	Inhibition (Rattus norvegicus [3])	Inhibition (Mus musculus [4])	Inhibition (Mus musculus [5])	other results
Cc1ccc(O)c(NCCCN2CCN(C(c3ccccc3)c3ccccc3)CC2)c1	0.038 µg/mL (≈ 0.0914 µM)		11.2%	51%	79.3%	
Cc1ccc(O)c(NCCCN2CCC(OC(c3ccccc3)c3ccccc3)CC2)c1	0.036 µg/mL (≈ 0.0836 µM)			61.8%	28.1%	Inhibition (Rattus norvegicus [6]): 28.3%
Cc1ccc(O)c(NCCCN2CCC(C(O)(c3ccccc3)c3ccccc3)CC2)c1	0.029 µg/mL (≈ 0.0673 µM)	89%	36.8%	61.5%	77%	Average score (Oryctolagus cuniculus [7]): 0; Average score (Oryctolagus cuniculus [9]): 0
C[C@]12CCC(=O)C=C1CCC1[C@@H]2[C@@H](O)C[C@@]2(C)[C@H]1CC[C@]2(O)C(=O)CO (single isomer, unassigned) [HYDROCORTISONE]						Inhibition (Rattus norvegicus [10]): 6.99%; ED50 (Mus musculus [11]): 3.09 µg/mL (≈ 8.52 µM); ED50 (Mus musculus [12]): 6.69 µg/mL (≈ 18.5 µM); ED50 (Mus musculus [13]): 1.2 µg/mL (≈ 3.31 µM); ED50 (Mus musculus [14]): 3.43 µg/mL (≈ 9.46 µM); Inhibition (Rattus norvegicus [15]): -16.4%
CN(C)CCOC(c1ccccc1)c1ccccc1 [DIPHENHYDRAMINE]			27.9%			Inhibition (Rattus norvegicus [16]): 52.8%; ED50 (Mus musculus [17]): >300 µg/mL; ED50 (Mus musculus [18]): >300 µg/mL; ED50 (Mus musculus [19]): >300 µg/mL
CC(C(=O)O)c1ccc(C(=O)c2cccs2)cc1 (stereo not given) [SUPROFEN]			-0.7%			Inhibition (Rattus norvegicus [16]): 16.9%; ED50 (Mus musculus [17]): >300 µg/mL; ED50 (Mus musculus [18]): 123.2 µg/mL (≈ 473 µM); ED50 (Mus musculus [19]): 15.4 µg/mL (≈ 59.2 µM)

Now from value to compound, other results behind:

IC50 (Rattus norvegicus [1])	Compound	Inhibition (Mus musculus [2])	Inhibition (Rattus norvegicus [3])	Inhibition (Mus musculus [4])	Inhibition (Mus musculus [5])	other results
0.39 µg/mL (≈ 0.73 µM)	CC(C)N(CCCN1CCN(C(c2ccccc2)c2ccc(Cl)cc2)CC1)c1cc(C(C)(C)C)ccc1O (stereo not given)	40.3%				
0.48 µg/mL (≈ 0.991 µM)	Cc1ccc(O)c(NCCCN2CCN(C(c3ccc(Cl)cc3)c3ccc(Cl)cc3)CC2)c1	58.2%				
0.44 µg/mL (≈ 0.894 µM)	Cc1ccc(O)c(N(CCCN2CCN(C(c3ccccc3)c3ccc(Cl)cc3)CC2)C(C)C)c1 (stereo not given)	44.4%				
2.2 µg/mL (≈ 4.18 µM)	Cc1ccc(O)c(N(CCCN2CCN(C(c3ccc(Cl)cc3)c3ccc(Cl)cc3)CC2)C(C)C)c1	26.4%				
0.025 µg/mL (≈ 0.0536 µM)	Cc1ccc(O)c(NCCCN2CCC(C(O)(c3ccc(F)cc3)c3ccc(F)cc3)CC2)c1	86.9%	25.4%			
0.041 µg/mL (≈ 0.0882 µM)	Cc1ccc(O)c(NCCCN2CCC(C(O)(c3ccccc3)c3ccc(Cl)cc3)CC2)c1 (stereo not given)	97.5%	39.2%	43.7%	80.4%	Average score (Oryctolagus cuniculus [7]): 0; Average score (Oryctolagus cuniculus [8]): 0
0.084 µg/mL (≈ 0.181 µM)	Cc1ccc(O)c(NCCCN2CCC(OC(c3ccccc3)c3ccc(Cl)cc3)CC2)c1 (stereo not given)	86%	26%	53.6%	31.3%	
0.87 µg/mL (≈ 2.02 µM)	Cc1c(C)c2c(c(C)c1O)CC[C@@](C)(CCC[C@H](C)CCC[C@H](C)CCCC(C)C)O2 [ALPHA-TOCOPHEROL]					
